Target: Protein cereblon/Indoleamine 2,3-dioxygenase 1 (Homo sapiens, UniProt P14902+Q96SW2)
Test: Protac activity at IDO1/CRBN in IFNgamma-stimulated human U87 cells assessed as IDO1 degradation at 10 uM measured after 24 hrs by Western blotting analysis relative to control
Format: cell-based
How it was run: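 U87 GBM cells primed with human IFNγ 50 ng/mL for 24 h, then exposed to PROTAC at 10 μM for 24 h. Lysates run on western blot; IDO1 bands quantified by densitometry and expressed as percent of normalized IDO1 protein level.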

Chain of Protein cereblon/Indoleamine 2,3-dioxygenase 1 (P14902 whole entry, looked up): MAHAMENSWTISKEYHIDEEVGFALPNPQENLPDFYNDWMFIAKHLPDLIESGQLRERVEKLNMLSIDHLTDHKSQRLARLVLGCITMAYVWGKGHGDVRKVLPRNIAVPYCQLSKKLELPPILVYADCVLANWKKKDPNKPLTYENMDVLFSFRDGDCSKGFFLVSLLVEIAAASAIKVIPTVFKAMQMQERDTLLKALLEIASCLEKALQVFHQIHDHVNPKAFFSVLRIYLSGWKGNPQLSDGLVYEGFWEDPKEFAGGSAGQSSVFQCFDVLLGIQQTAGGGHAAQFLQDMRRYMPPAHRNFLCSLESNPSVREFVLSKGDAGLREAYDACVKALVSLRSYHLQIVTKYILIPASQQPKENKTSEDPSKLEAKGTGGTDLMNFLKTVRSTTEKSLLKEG
Chain of Protein cereblon/Indoleamine 2,3-dioxygenase 1 (Q96SW2 whole entry, looked up): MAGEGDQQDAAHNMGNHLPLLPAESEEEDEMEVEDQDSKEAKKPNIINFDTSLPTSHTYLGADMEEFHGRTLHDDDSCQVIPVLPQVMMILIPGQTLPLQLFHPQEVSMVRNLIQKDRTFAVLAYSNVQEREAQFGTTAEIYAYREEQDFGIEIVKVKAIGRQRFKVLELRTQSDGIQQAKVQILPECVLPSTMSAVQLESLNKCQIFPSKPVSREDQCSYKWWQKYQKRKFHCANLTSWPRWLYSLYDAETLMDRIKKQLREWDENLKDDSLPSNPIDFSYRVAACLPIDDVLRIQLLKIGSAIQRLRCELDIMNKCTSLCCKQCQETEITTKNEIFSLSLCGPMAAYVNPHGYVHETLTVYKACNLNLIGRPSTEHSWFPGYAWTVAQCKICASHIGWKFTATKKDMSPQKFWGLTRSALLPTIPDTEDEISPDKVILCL

Compound	Activity [%]
C[C@@H](C(=O)Nc1ccc(OCCCCCCCCCCNc2cccc3c2C(=O)N(C2CCC(=O)NC2=O)C3=O)cc1)[C@H]1CC[C@@H](c2ccnc3ccc(F)cc32)CC1 (stereo not given in full)	0
C[C@@H](C(=O)Nc1ccc(OCCCCNC(=O)COc2cccc3c2C(=O)N(C2CCC(=O)NC2=O)C3=O)cc1)[C@H]1CC[C@@H](c2ccnc3ccc(F)cc32)CC1 (stereo not given in full)	10
C[C@@H](C(=O)Nc1ccc(Cl)c(OCCCCCCCCCNC(=O)COc2cccc3c2C(=O)N(C2CCC(=O)NC2=O)C3=O)c1)[C@H]1CC[C@@H](c2ccnc3ccc(F)cc32)CC1 (stereo not given in full)	0
C[C@@H](C(=O)Nc1ccc(Cl)c(OCCOCCNc2cccc3c2C(=O)N(C2CCC(=O)NC2=O)C3=O)c1)[C@H]1CC[C@@H](c2ccnc3ccc(F)cc32)CC1 (stereo not given in full)	66
C[C@@H](C(=O)Nc1ccc(OCCOCCOCCOCCOCCOCCOc2cccc3c2C(=O)N(C2CCC(=O)NC2=O)C3=O)cc1)[C@H]1CC[C@@H](c2ccnc3ccc(F)cc32)CC1 (stereo not given in full)	0
C[C@@H](C(=O)Nc1ccc(OCCOCCOCCOCCOCCOc2cccc3c2C(=O)N(C2CCC(=O)NC2=O)C3=O)cc1)[C@H]1CC[C@@H](c2ccnc3ccc(F)cc32)CC1 (stereo not given in full)	0
C[C@@H](C(=O)Nc1ccc(Cl)c(OCCCNc2cccc3c2C(=O)N(C2CCC(=O)NC2=O)C3=O)c1)[C@H]1CC[C@@H](c2ccnc3ccc(F)cc32)CC1 (stereo not given in full)	36
C[C@@H](C(=O)Nc1ccc(OCCCCNc2cccc3c2C(=O)N(C2CCC(=O)NC2=O)C3=O)cc1)[C@H]1CC[C@@H](c2ccnc3ccc(F)cc32)CC1 (stereo not given in full)	0
C[C@@H](C(=O)Nc1ccc(OC2CCN(CCCOCCOCCOc3cccc4c3C(=O)N(C3CCC(=O)NC3=O)C4=O)CC2)cc1)[C@H]1CC[C@@H](c2ccnc3ccc(F)cc32)CC1 (stereo not given in full)	0
C[C@@H](C(=O)Nc1ccc(OCCOCCOCCOCCNC(=O)COc2cccc3c2C(=O)N(C2CCC(=O)NC2=O)C3=O)cc1)[C@H]1CC[C@@H](c2ccnc3ccc(F)cc32)CC1 (stereo not given in full)	0
C[C@@H](C(=O)Nc1ccc(OCCOCCOCCOCCOCCOCCNc2cccc3c2C(=O)N(C2CCC(=O)NC2=O)C3=O)cc1)[C@H]1CC[C@@H](c2ccnc3ccc(F)cc32)CC1 (stereo not given in full)	0
C[C@@H](C(=O)Nc1ccc(OCCCCOc2cccc3c2C(=O)N(C2CCC(=O)NC2=O)C3=O)cc1)[C@H]1CC[C@@H](c2ccnc3ccc(F)cc32)CC1 (stereo not given in full)	0
C[C@@H](C(=O)Nc1ccc(Cl)c(OCCOCCOCCOCCNc2cccc3c2C(=O)N(C2CCC(=O)NC2=O)C3=O)c1)[C@H]1CC[C@@H](c2ccnc3ccc(F)cc32)CC1 (stereo not given in full)	0
C[C@@H](C(=O)Nc1ccc(OCCCCCCCNC(=O)COc2cccc3c2C(=O)N(C2CCC(=O)NC2=O)C3=O)cc1)[C@H]1CC[C@@H](c2ccnc3ccc(F)cc32)CC1 (stereo not given in full)	0
C[C@@H](C(=O)Nc1ccc(Cl)c(OCCOCCOCCOCCNC(=O)COc2cccc3c2C(=O)N(C2CCC(=O)NC2=O)C3=O)c1)[C@H]1CC[C@@H](c2ccnc3ccc(F)cc32)CC1 (stereo not given in full)	0
C[C@@H](C(=O)Nc1ccc(OC2CN(CCCOCCOCCNC(=O)COc3cccc4c3C(=O)N(C3CCC(=O)NC3=O)C4=O)C2)cc1)[C@H]1CC[C@@H](c2ccnc3ccc(F)cc32)CC1 (stereo not given in full)	0
C[C@@H](C(=O)Nc1ccc(OC2CN(C(=O)CCOCCNC(=O)COc3cccc4c3C(=O)N(C3CCC(=O)NC3=O)C4=O)C2)cc1)[C@H]1CC[C@@H](c2ccnc3ccc(F)cc32)CC1 (stereo not given in full)	86
C[C@@H](C(=O)Nc1ccc(OCCOCCOCCOCCOCCNc2cccc3c2C(=O)N(C2CCC(=O)NC2=O)C3=O)cc1)[C@H]1CC[C@@H](c2ccnc3ccc(F)cc32)CC1 (stereo not given in full)	0
C[C@@H](C(=O)Nc1ccc(OC2CCN(C(=O)CCOCCNC(=O)COc3cccc4c3C(=O)N(C3CCC(=O)NC3=O)C4=O)CC2)cc1)[C@H]1CC[C@@H](c2ccnc3ccc(F)cc32)CC1 (stereo not given in full)	38
C[C@@H](C(=O)Nc1ccc(Cl)c(OCCOCCOCCOCCOCCOCCOc2cccc3c2C(=O)N(C2CCC(=O)NC2=O)C3=O)c1)[C@H]1CC[C@@H](c2ccnc3ccc(F)cc32)CC1 (stereo not given in full)	0
C[C@@H](C(=O)Nc1ccc(Cl)c(OCCOCCOCCOCCOCCNc2cccc3c2C(=O)N(C2CCC(=O)NC2=O)C3=O)c1)[C@H]1CC[C@@H](c2ccnc3ccc(F)cc32)CC1 (stereo not given in full)	0
C[C@@H](C(=O)Nc1ccc(OC2CCN(C(=O)CCOCCOCCOc3cccc4c3C(=O)N(C3CCC(=O)NC3=O)C4=O)CC2)cc1)[C@H]1CC[C@@H](c2ccnc3ccc(F)cc32)CC1 (stereo not given in full)	80
C[C@@H](C(=O)Nc1ccc(Cl)c(OCCCCCCCCCOc2cccc3c2C(=O)N(C2CCC(=O)NC2=O)C3=O)c1)[C@H]1CC[C@@H](c2ccnc3ccc(F)cc32)CC1 (stereo not given in full)	16
C[C@@H](C(=O)Nc1ccc(Cl)c(OCCOCCOCCNC(=O)COc2cccc3c2C(=O)N(C2CCC(=O)NC2=O)C3=O)c1)[C@H]1CC[C@@H](c2ccnc3ccc(F)cc32)CC1 (stereo not given in full)	40
C[C@@H](C(=O)Nc1ccc(Cl)c(OCCOCCOCCOCCOCCOCCNC(=O)COc2cccc3c2C(=O)N(C2CCC(=O)NC2=O)C3=O)c1)[C@H]1CC[C@@H](c2ccnc3ccc(F)cc32)CC1 (stereo not given in full)	0

Compound	Activity [%]
C[C@@H](C(=O)Nc1ccc(Cl)c(OCCOCCOCCOCCOCCOc2cccc3c2C(=O)N(C2CCC(=O)NC2=O)C3=O)c1)[C@H]1CC[C@@H](c2ccnc3ccc(F)cc32)CC1 (stereo not given in full)	0
C[C@@H](C(=O)Nc1ccc(Cl)c(OCCOCCOCCOc2cccc3c2C(=O)N(C2CCC(=O)NC2=O)C3=O)c1)[C@H]1CC[C@@H](c2ccnc3ccc(F)cc32)CC1 (stereo not given in full)	88
C[C@@H](C(=O)Nc1ccc(Cl)c(OCCCOc2cccc3c2C(=O)N(C2CCC(=O)NC2=O)C3=O)c1)[C@H]1CC[C@@H](c2ccnc3ccc(F)cc32)CC1 (stereo not given in full)	49
C[C@@H](C(=O)Nc1ccc(Cl)c(OCCOCCOc2cccc3c2C(=O)N(C2CCC(=O)NC2=O)C3=O)c1)[C@H]1CC[C@@H](c2ccnc3ccc(F)cc32)CC1 (stereo not given in full)	6
C[C@@H](C(=O)Nc1ccc(OCCOCCOCCOCCOCCNC(=O)COc2cccc3c2C(=O)N(C2CCC(=O)NC2=O)C3=O)cc1)[C@H]1CC[C@@H](c2ccnc3ccc(F)cc32)CC1 (stereo not given in full)	0
C[C@@H](C(=O)Nc1ccc(OC2CCN(CCCOCCNC(=O)COc3cccc4c3C(=O)N(C3CCC(=O)NC3=O)C4=O)CC2)cc1)[C@H]1CC[C@@H](c2ccnc3ccc(F)cc32)CC1 (stereo not given in full)	66
C[C@@H](C(=O)Nc1ccc(OCCOCCOCCOCCOCCOCCNC(=O)COc2cccc3c2C(=O)N(C2CCC(=O)NC2=O)C3=O)cc1)[C@H]1CC[C@@H](c2ccnc3ccc(F)cc32)CC1 (stereo not given in full)	46
C[C@@H](C(=O)Nc1ccc(OCCCCCCCCCCOc2cccc3c2C(=O)N(C2CCC(=O)NC2=O)C3=O)cc1)[C@H]1CC[C@@H](c2ccnc3ccc(F)cc32)CC1 (stereo not given in full)	0
C[C@@H](C(=O)Nc1ccc(OC2CN(C(=O)CCOCCOCCNc3cccc4c3C(=O)N(C3CCC(=O)NC3=O)C4=O)C2)cc1)[C@H]1CC[C@@H](c2ccnc3ccc(F)cc32)CC1 (stereo not given in full)	94
C[C@@H](C(=O)Nc1ccc(Cl)c(OCCCCCCOc2cccc3c2C(=O)N(C2CCC(=O)NC2=O)C3=O)c1)[C@H]1CC[C@@H](c2ccnc3ccc(F)cc32)CC1 (stereo not given in full)	0
C[C@@H](C(=O)Nc1ccc(Cl)c(OCCOCCOCCOCCOCCNC(=O)COc2cccc3c2C(=O)N(C2CCC(=O)NC2=O)C3=O)c1)[C@H]1CC[C@@H](c2ccnc3ccc(F)cc32)CC1 (stereo not given in full)	0
C[C@@H](C(=O)Nc1ccc(OCCOCCOCCOc2cccc3c2C(=O)N(C2CCC(=O)NC2=O)C3=O)cc1)[C@H]1CC[C@@H](c2ccnc3ccc(F)cc32)CC1 (stereo not given in full)	94
C[C@@H](C(=O)Nc1ccc(OCCOCCNC(=O)COc2cccc3c2C(=O)N(C2CCC(=O)NC2=O)C3=O)cc1)[C@H]1CC[C@@H](c2ccnc3ccc(F)cc32)CC1 (stereo not given in full)	48
C[C@@H](C(=O)Nc1ccc(Cl)c(OCCOCCNC(=O)COc2cccc3c2C(=O)N(C2CCC(=O)NC2=O)C3=O)c1)[C@H]1CC[C@@H](c2ccnc3ccc(F)cc32)CC1 (stereo not given in full)	8
C[C@@H](C(=O)Nc1ccc(OCCOCCOc2cccc3c2C(=O)N(C2CCC(=O)NC2=O)C3=O)cc1)[C@H]1CC[C@@H](c2ccnc3ccc(F)cc32)CC1 (stereo not given in full)	18
C[C@@H](C(=O)Nc1ccc(OC2CCN(CCCOCCOc3cccc4c3C(=O)N(C3CCC(=O)NC3=O)C4=O)CC2)cc1)[C@H]1CC[C@@H](c2ccnc3ccc(F)cc32)CC1 (stereo not given in full)	0
C[C@@H](C(=O)Nc1ccc(Cl)c(OCCCCCCNC(=O)COc2cccc3c2C(=O)N(C2CCC(=O)NC2=O)C3=O)c1)[C@H]1CC[C@@H](c2ccnc3ccc(F)cc32)CC1 (stereo not given in full)	0
C[C@@H](C(=O)Nc1ccc(Cl)c(OCCCCCCCCCNc2cccc3c2C(=O)N(C2CCC(=O)NC2=O)C3=O)c1)[C@H]1CC[C@@H](c2ccnc3ccc(F)cc32)CC1 (stereo not given in full)	0
C[C@@H](C(=O)Nc1ccc(OCCOCCNc2cccc3c2C(=O)N(C2CCC(=O)NC2=O)C3=O)cc1)[C@H]1CC[C@@H](c2ccnc3ccc(F)cc32)CC1 (stereo not given in full)	23
C[C@@H](C(=O)Nc1ccc(OCCOCCOCCOCCNc2cccc3c2C(=O)N(C2CCC(=O)NC2=O)C3=O)cc1)[C@H]1CC[C@@H](c2ccnc3ccc(F)cc32)CC1 (stereo not given in full)	0
C[C@@H](C(=O)Nc1ccc(OC2CCN(C(=O)CCOCCOc3cccc4c3C(=O)N(C3CCC(=O)NC3=O)C4=O)CC2)cc1)[C@H]1CC[C@@H](c2ccnc3ccc(F)cc32)CC1 (stereo not given in full)	45
C[C@@H](C(=O)Nc1ccc(OCCOCCOCCOCCOc2cccc3c2C(=O)N(C2CCC(=O)NC2=O)C3=O)cc1)[C@H]1CC[C@@H](c2ccnc3ccc(F)cc32)CC1 (stereo not given in full)	0
C[C@@H](C(=O)Nc1ccc(Cl)c(OCCOCCOCCOCCOCCOCCNc2cccc3c2C(=O)N(C2CCC(=O)NC2=O)C3=O)c1)[C@H]1CC[C@@H](c2ccnc3ccc(F)cc32)CC1 (stereo not given in full)	0
C[C@@H](C(=O)Nc1ccc(OC2CCN(C(=O)CCOCCNc3cccc4c3C(=O)N(C3CCC(=O)NC3=O)C4=O)CC2)cc1)[C@H]1CC[C@@H](c2ccnc3ccc(F)cc32)CC1 (stereo not given in full)	33
C[C@@H](C(=O)Nc1ccc(OC2CN(C(=O)CCOCCOCCOc3cccc4c3C(=O)N(C3CCC(=O)NC3=O)C4=O)C2)cc1)[C@H]1CC[C@@H](c2ccnc3ccc(F)cc32)CC1 (stereo not given in full)	74

Source: ChEMBL document CHEMBL5150051, “Identification and Characterization of a Novel Indoleamine 2,3-Dioxygenase 1 Protein Degrader for Glioblastoma” (J Med Chem, 2022)
